Activity calls are given as the source filed them. The rule behind the calls is not given here.
What was measured:
[1] = Inhibition of bovine liver beta-glucosidase using 10 mM p-nitrophenyl-[…]-D-glucopyranoside as substrate; parameters: species or system Bos taurus
Oryza sativa = assay: Inhibition of rice alpha-glucosidase at 1 mM using 10 mM p-nitrophenyl-alpha-D-glucopyranoside as substrate
Outline: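 Rice α-glucosidase (0.1 U cm−3) was preincubated with compound 1 h at 37 °C. Reaction used 10 mM p-nitrophenyl-α-D-glucopyranoside in 100 mM phosphate pH 6.8, 10 min at 37 °C, stopped with 0.1 M Na2CO3. p-Nitrophenol was read at 420 nm. NI means no 50% inhibition at 1 mM. Ki came from Lineweaver–Burk plots. Average of five assays.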

Aspergillus niger = assay: Inhibition of aspergillus niger alpha-galactosidase at 1 mM using 10 mM p-nitrophenyl-alpha-D-galactopyranoside as substrate
Outline: (§1)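 Galactosidase (0.1 U cm−3) was preincubated with compound 1 h at 37 °C. Reaction used 10 mM p-nitrophenyl-α- or β-D-galactopyranoside in 200 mM sodium acetate, 10 min at 37 °C, stopped with 200 mM borate pH 9.8. Read at 420 nm. NI means no 50% inhibition at 1 mM. Five assays averaged.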

[2] = target: T1, Alpha-mannosidase (Canavalia ensiformis) (UniProt C0HJB3); assay: Inhibition of jack bean alpha-mannosidase at 1 mM using 10 mM p-nitrophenyl-alpha-D-mannopyranoside as substrate
T1 sequence (whole entry): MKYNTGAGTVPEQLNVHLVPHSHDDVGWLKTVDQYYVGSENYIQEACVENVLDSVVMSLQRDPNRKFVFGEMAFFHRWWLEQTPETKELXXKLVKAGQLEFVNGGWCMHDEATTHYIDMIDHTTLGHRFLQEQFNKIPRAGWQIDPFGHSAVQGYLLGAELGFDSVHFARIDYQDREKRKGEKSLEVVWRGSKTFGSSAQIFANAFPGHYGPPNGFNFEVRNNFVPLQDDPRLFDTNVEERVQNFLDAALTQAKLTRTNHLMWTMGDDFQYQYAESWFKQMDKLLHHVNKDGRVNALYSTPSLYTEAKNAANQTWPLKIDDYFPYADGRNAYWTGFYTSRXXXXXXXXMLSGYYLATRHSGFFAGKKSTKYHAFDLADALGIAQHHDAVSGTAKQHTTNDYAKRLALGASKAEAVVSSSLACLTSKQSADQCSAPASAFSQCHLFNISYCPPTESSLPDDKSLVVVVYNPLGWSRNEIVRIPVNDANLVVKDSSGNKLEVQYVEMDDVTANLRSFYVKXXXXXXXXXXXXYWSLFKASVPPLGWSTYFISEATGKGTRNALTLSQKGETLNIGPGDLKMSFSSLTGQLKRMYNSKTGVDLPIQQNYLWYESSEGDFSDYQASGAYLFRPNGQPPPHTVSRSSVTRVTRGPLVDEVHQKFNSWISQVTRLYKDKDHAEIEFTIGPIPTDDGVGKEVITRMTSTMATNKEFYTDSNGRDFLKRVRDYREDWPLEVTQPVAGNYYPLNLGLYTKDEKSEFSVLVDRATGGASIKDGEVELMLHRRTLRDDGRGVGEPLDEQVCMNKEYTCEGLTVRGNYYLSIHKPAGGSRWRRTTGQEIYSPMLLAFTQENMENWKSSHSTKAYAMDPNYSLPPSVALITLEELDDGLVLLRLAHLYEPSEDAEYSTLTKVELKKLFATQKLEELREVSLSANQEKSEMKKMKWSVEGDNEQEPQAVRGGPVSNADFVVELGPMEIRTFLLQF
Outline: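 Jack bean α-mannosidase (0.1 U/cm3) was preincubated with inhibitor for 1 h at 37 °C. Substrate was 10 mM p-nitrophenyl α-D-mannopyranoside in 100 mM citrate pH 4.5, reacted 10 min at 37 °C. The reaction was stopped with 200 mM borate pH 9.8 and absorbance read at 420 nm. Ki came from Lineweaver–Burk plots; average of five assays. NI means under 50% inhibition at 1 mM.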

Splenocyte [3] = assay: Immunostimulating activity in Swiss albino mouse Splenocytes assessed as increase in ConA-induced cell proliferation upto 2.5 uM after 72 hrs by MTT assay; type: functional, cell-based
Outline: (§2)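 Swiss albino mouse splenocytes (2 × 10^6 cells/well) were treated with Con A alone or with test samples at final 0.5, 1, 2.5 and 5 μM. Con A is given as final 10 μg/mL in methods and 10 μM in text. Cells were held 72 h at 37 °C, 5% CO2, in RPMI with 10% FCS, then read by MTT. Values are % of Con A-treated cells (100%), mean ± SEM, n = 5.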

[4] = Cytotoxicity against Swiss albino mouse Splenocytes assessed as cell proliferation at 0.5 to 5 uM after 72 hrs by MTT assay; type: cell-based; conditions: splenocyte; outline: as §2
Splenocyte [5] = assay: Immunostimulating activity in Swiss albino mouse Splenocytes assessed as decrease in ConA-induced IL-4 secretion at 2.5 uM by ELISA; type: functional
Outline: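 Supernatants came from Con A-stimulated splenocytes (2 × 10^6 cells/well) with compound at 2.5 or 5 μM. They were spun 2000g for 5 min and stored at −70 °C. IL-4 was measured by ELISA: sample 2 h at 37 °C, then peroxidase conjugate 1 h, substrate developed in the dark. Absorbance was read at 550 nm with 450 nm correction and quantified from an IL-4 standard curve. n = 5.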

Splenocyte [6] = assay: Immunostimulating activity in Swiss albino mouse Splenocytes assessed as increase in IL-6 secretion at 2.5 uM by ELISA in presence of 10 uM ConA relative to control; type: functional
Outline: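 Splenocytes (2 × 10^6 cells/well) were stimulated with 10 μM Con A plus compound (2.5 or 5 μM). Supernatant IL-6 was measured by sandwich ELISA: sample 2 h at 37 °C, biotinylated antibody 1 h, streptavidin–HRP, then substrate in the dark. Absorbance was read at 550 nm with 450 nm correction against an IL-6 standard curve. Mean ± SEM, n = 5.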

Splenocyte [7] = assay: Immunostimulating activity in Swiss albino mouse Splenocytes assessed as increase in ConA-induced IFN-gamma secretion at 2.5 uM by ELISA; type: functional, cell-based
Outline: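 IFN-γ was measured by ELISA in supernatants of splenocytes (2 × 10^6 cells/well). Cells were unstimulated, stimulated with Con A (10 μM), or given Con A plus compound (2.5 or 5 μM) for 24 h. Mean ± SEM, n = 5.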

Splenocyte [8] = assay: Immunostimulating activity in Swiss albino mouse Splenocytes assessed as ConA-induced cell proliferation > 5 uM after 72 hrs by MTT assay; type: functional, cell-based
[9] = target: T2, Beta-galactosidase (Bos taurus) (UniProt Q58D55); assay: Inhibition of bovine liver beta-galactosidase at 1 mM using 10 mM p-nitrophenyl-beta-D-galactopyranoside as substrate; outline: as §1
T2 sequence (whole entry): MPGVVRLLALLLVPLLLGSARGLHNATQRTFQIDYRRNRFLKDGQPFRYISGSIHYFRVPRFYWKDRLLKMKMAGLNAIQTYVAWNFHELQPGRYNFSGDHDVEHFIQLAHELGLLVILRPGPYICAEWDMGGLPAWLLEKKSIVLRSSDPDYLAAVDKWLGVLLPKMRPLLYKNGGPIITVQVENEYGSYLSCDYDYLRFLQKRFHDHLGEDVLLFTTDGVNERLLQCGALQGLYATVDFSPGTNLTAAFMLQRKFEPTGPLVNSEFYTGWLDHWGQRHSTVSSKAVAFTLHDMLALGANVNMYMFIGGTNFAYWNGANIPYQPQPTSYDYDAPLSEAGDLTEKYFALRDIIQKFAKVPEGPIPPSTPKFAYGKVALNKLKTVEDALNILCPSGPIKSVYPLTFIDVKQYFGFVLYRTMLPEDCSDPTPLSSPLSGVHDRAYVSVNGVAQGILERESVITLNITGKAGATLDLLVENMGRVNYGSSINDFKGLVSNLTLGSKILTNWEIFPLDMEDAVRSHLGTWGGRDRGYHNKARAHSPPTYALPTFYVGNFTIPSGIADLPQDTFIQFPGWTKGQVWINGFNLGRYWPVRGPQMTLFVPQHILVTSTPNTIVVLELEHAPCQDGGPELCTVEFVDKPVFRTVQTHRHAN

[10] = Inhibition of aspergillus niger alpha-galactosidase using 10 mM p-nitrophenyl-alpha-D-galactopyranoside as substrate
Outline: (§3)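 Enzyme (0.1 U/cm3; A. niger α-galactosidase or bovine liver β-galactosidase) was preincubated with inhibitor for 1 h at 37 °C. Substrate was 10 mM p-nitrophenyl α- or β-D-galactopyranoside in 200 mM sodium acetate, reacted 10 min at 37 °C. The reaction was stopped with 200 mM borate pH 9.8 and released p-nitrophenol read at 420 nm. Ki came from Lineweaver–Burk plots; values are the average of five assays.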

Beta-galactosidase = target: T3, Beta-galactosidase (Bos taurus, UniProt Q58D55); assay: Inhibition of bovine liver beta-galactosidase using 10 mM p-nitrophenyl-beta-D-galactopyranoside as substrate; outline: as §3
T3 sequence (Q58D55 whole entry): T2 sequence (whole entry)

Alpha-mannosidase = target: T4, Alpha-mannosidase (Canavalia ensiformis, UniProt C0HJB3); assay: Inhibition of jack bean alpha-mannosidase using 10 mM p-nitrophenyl-alpha-D-mannopyranoside as substrate
T4 sequence (C0HJB3 whole entry): T1 sequence (whole entry)
Outline: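 Jack bean α-mannosidase (0.1 U cm−3) was preincubated with compound 1 h at 37 °C. Reaction used 10 mM p-nitrophenyl-α-D-mannopyranoside in 100 mM citrate pH 4.5, 10 min at 37 °C, stopped with 200 mM borate pH 9.8. Read at 420 nm. IC50 and Ki were determined, Ki from Lineweaver–Burk double-reciprocal plots. Mean of five assays.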

[11] = Immunostimulating activity in Swiss albino mouse Splenocytes assessed as increase in ConA-induced cell proliferation at 0.5 uM after 72 hrs by MTT assay; type: functional, Splenocyte; outline: as §2
[12] = Immunostimulating activity in Swiss albino mouse Splenocytes assessed as increase in ConA-induced cell proliferation at 1 uM after 72 hrs by MTT assay; type: functional, Splenocyte; outline: as §2
[13] = Immunostimulating activity in Swiss albino mouse Splenocytes assessed as increase in ConA-induced cell proliferation at 2.5 uM after 72 hrs by MTT assay; type: functional, Splenocyte; outline: as §2
[14] = Immunostimulating activity in Swiss albino mouse Splenocytes assessed as increase in ConA-induced cell proliferation at 5 uM after 72 hrs by MTT assay; type: functional, Splenocyte; outline: as §2

| Compound | IC50 [1] | Ki [1] | inhibition (Oryza sativa) | Activity (Splenocyte [3]) | Activity [4] | inhibition at 2.5 µM (Splenocyte [5]) | fold change (FC) (Splenocyte [6]) | Activity (Splenocyte [7]) | Activity (Splenocyte [8]) | other results |
| --- | --- | --- | --- | --- | --- | --- | --- | --- | --- | --- |
| O=C1CC[C@@]2(COCc3ccccc3)[C@@H](O)[C@H](O)[C@H](O)CN12 | 342000 nM | 113000 nM | < 50% | Active | Non-toxic | 40% | 4.9 | Active | inactive | inhibition (Aspergillus niger): < 50%; inhibition [2]: < 50%; inhibition [9]: < 50% |
| O=C1CC[C@]2(CO)[C@@H](O)[C@H](O)[C@@H](O)CN12 | 22000 nM | 11000 nM | < 50% | Active | Non-toxic | 57% | 12.1 | Active | inactive | IC50 [10]: 420 nM; Ki [10]: 330 nM; IC50 (Beta-galactosidase): 800 nM; Ki (Beta-galactosidase): 200 nM; IC50 (Alpha-mannosidase): 56 nM; Ki (Alpha-mannosidase): 35 nM; Activity [11]: 13%; Activity [12]: 80%; Activity [13]: 130%; Activity [14]: 103% |

Source: ChEMBL document CHEMBL3621047, “Quaternary Indolizidine and Indolizidone Iminosugars as Potential Immunostimulating and Glycosidase Inhibitory Agents: Synthesis, Conformational Analysis, Biological Activity, and Molecular Docking Study” (J Med Chem, 2015)
